≈ marks a conversion by molar mass, not a printed value.
Legend:
Streptococcus pneumoniae [1] = test: The compound was evaluated for its anti-bacterial activity against Streptococcus pneumoniae UC 9912; assay type: functional
Method in brief: (§1)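 MICs were determined by standard agar dilution against a panel of Gram-positive and Gram-negative isolates.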

Staphylococcus aureus [2] = test: The compound was evaluated for its anti-bacterial activity against methicillin resistant Staphylococcus aureus; assay type: functional
Method in brief: (§2)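 MIC determined in vitro by standard agar dilution against bacterial isolates.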

Enterococcus faecalis = test: The compound was evaluated for its anti-bacterial activity against Enterococcus faecalis UC 9217; assay type: functional; method in brief: as §1
Staphylococcus aureus [3] = test: The compound was evaluated for its anti-bacterial activity against methicillin susceptible Staphylococcus aureus; assay type: functional; method in brief: as §2
Moraxella catarrhalis = test: The compound was evaluated for its anti-bacterial activity against Moraxella catarrhalis UC 30610; assay type: functional; method in brief: as §1
[4] = system: Staphylococcus epidermidis; test: The compound was evaluated for its anti-bacterial activity against methicillin resistant Staphylococcus epidermidis; assay type: functional; method in brief: as §2
Haemophilus influenzae = test: The compound was evaluated for its anti-bacterial activity against Haemophilus influenzae UC 30063; assay type: functional; method in brief: as §1
Staphylococcus aureus [5] = test: The compound was evaluated for its effective dose against Staphylococcus aureus UC 9213; assay type: functional
[6] = Cmax was evaluated in male Dawley rats at a dose of 9.9 mg/kg when taken intravenously; assay type: ADME, organism-based; set-up: dose 9.9 mg/kg, route intravenous; details: Sprague-Dawley, rat, in vivo, iv
Method in brief: (§3)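 Single intravenous or oral doses were given to male Sprague-Dawley rats (n = 3), with plasma sampled to give Cmax and tmax. Vss was calculated as dose·AUMC/AUC², clearance as dose/AUC, and F as (AUC/dose)po/(AUC/dose)iv × 100, assuming linear PK. t1/2β is the harmonic mean terminal half-life. The oral entries show the iv half-life because the po half-life was not calculable.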

[7] = Absolute oral bioavailability was evaluated n male Dawley rats at a dose of 42.9 mg/kg when taken peroral; assay type: ADME, organism-based; details: Sprague-Dawley, rat, in vivo; method in brief: as §3
[8] = terminal disposition half-life was evaluated in male Dawley rats at 9.9 mg/kg when taken intravenously; assay type: ADME, organism-based; set-up: dose 9.9 mg/kg, route intravenous; details: Sprague-Dawley, rat, in vivo, iv; method in brief: as §3
Rattus norvegicus [9] = test: Dawley rats 9.9 mg/kg when taken intravenously; assay type: functional; details: route intravenous; method in brief: as §3
Staphylococcus aureus [10] = test: The compound was evaluated for its control effective dose against Staphylococcus aureus UC 9213; assay type: functional
Streptococcus pneumoniae [11] = test: The compound was evaluated for its control effective dose against Streptococcus pneumoniea UC 15087; assay type: functional
[12] = terminal disposition half-life was evaluated in male Dawley rats at a dose of 42.9 mg/kg when taken peroral; assay type: ADME, organism-based; set-up: dose 42.9 mg/kg, route oral; details: Sprague-Dawley, rat, in vivo, po; method in brief: as §3
Rattus norvegicus [13] = test: Dawley rats at a dose of 42.9 mg/kg when taken peroral; assay type: functional; details: route oral; method in brief: as §3
Streptococcus pneumoniae [14] = test: The compound was evaluated for its effective dose against Streptococcus pneumoniea UC 15087; assay type: functional
[15] = steady-state volume of distribution was evaluated in male Dawley rats; assay type: ADME, organism-based; details: Sprague-Dawley, rat, in vivo, read-out: Vss; method in brief: as §3
[16] = Cmax was evaluated in male Dawley rats at a dose of 42.9 mg/kg when taken perorally; assay type: ADME, organism-based; set-up: dose 42.9 mg/kg, route oral; details: Sprague-Dawley, rat, in vivo, po; method in brief: as §3
Rattus norvegicus [17] = test: tmax was evaluated in male Dawley rats at a dose of 42.9 mg/kg when taken perorally; assay type: functional, organism-based; set-up: dose 42.9 mg/kg; method in brief: as §3
Rattus norvegicus [18] = test: Dawley rats at a dose of 10 mg/kg when taken intravenously; assay type: functional; details: route intravenous
[19] = Steady-state volume distribution was evaluated in male Dawley rats at a dose of 10 mg/kg when taken intravenously; assay type: ADME, organism-based; set-up: dose 10 mg/kg, route intravenous; details: Sprague-Dawley, rat, in vivo, iv, read-out: Vss
[20] = Cmax was evaluated in male Dawley rats at a dose of 25 mg/kg when taken perorally; assay type: ADME, organism-based; set-up: dose 25 mg/kg, route oral; details: Sprague-Dawley, rat, in vivo, po
Rattus norvegicus [21] = test: tmax was evaluated in male Dawley rats at a dose of 25 mg/kg when taken perorally; assay type: functional, organism-based; set-up: dose 25 mg/kg
[22] = Steady-state volume of distribution was evaluated in male Dawley rats at a dose of 9.0 mg/kg when taken intravenously; assay type: ADME, organism-based; set-up: dose 9 mg/kg, route intravenous; details: Sprague-Dawley, rat, in vivo, iv, read-out: Vss; method in brief: as §3
Rattus norvegicus [23] = test: Dawley rats at a dose of 46.8 mg/kg when taken peroral; assay type: functional; details: route oral; method in brief: as §3
[24] = terminal disposition half-life was evaluated in male Dawley rats at a dose of 46.8 mg/kg when taken peroral; assay type: ADME, organism-based; set-up: dose 46.8 mg/kg, route oral; details: Sprague-Dawley, rat, in vivo, po; method in brief: as §3
Rattus norvegicus [25] = test: Dawley rats at a dose of 9.0 mg/kg when taken intravenously; assay type: functional; details: route intravenous; method in brief: as §3
[26] = terminal disposition half-life was evaluated in male Dawley rats at a dose of 9.0 mg/kg when taken intravenously; assay type: ADME, organism-based; set-up: dose 9 mg/kg, route intravenous; details: Sprague-Dawley, rat, in vivo, iv; method in brief: as §3
[27] = tmax was evaluated in male Dawley rats at a dose of 46.8 mg/kg when taken perorally; assay type: ADME, organism-based; set-up: dose 46.8 mg/kg, route oral; details: Sprague-Dawley, rat, in vivo, po; method in brief: as §3
[28] = Cmax was evaluated in male Dawley rats at a dose of 9.0 mg/kg when taken intravenously; assay type: ADME, organism-based; set-up: dose 9 mg/kg, route intravenous; details: Sprague-Dawley, rat, in vivo, iv; method in brief: as §3
[29] = Cmax was evaluated in male Dawley rats at a dose of 46.8 mg/kg when taken perorally; assay type: ADME, organism-based; set-up: dose 46.8 mg/kg, route oral; details: Sprague-Dawley, rat, in vivo, po; method in brief: as §3
[30] = Absolute oral bioavailability was evaluated n male Dawley rats at a dose of 46.8 mg/kg when taken peroral; assay type: ADME, organism-based; details: Sprague-Dawley, rat, in vivo; method in brief: as §3

Row | Structure (SMILES) | MIC (Streptococcus pneumoniae [1]) [µg/mL] | MIC (Staphylococcus aureus [2]) [µg/mL] | MIC (Enterococcus faecalis) [µg/mL] | MIC (Staphylococcus aureus [3]) [µg/mL] | MIC (Moraxella catarrhalis) [µg/mL] | MIC [4] [µg/mL] | MIC (Haemophilus influenzae) [µg/mL] | ED50 (Staphylococcus aureus [5]) [mg/kg/day] | ED50 (Staphylococcus aureus [10]) [mg/kg/day] | further results
1 | CCOC(=O)c1cnn(-c2ccc(N3C[C@H](CNC(C)=O)OC3=O)cc2F)c1 | 1 (≈ 2.56 µM) | 4 (≈ 10.2 µM) | 4 (≈ 10.2 µM) | 4 (≈ 10.2 µM) | > 16 | 2 (≈ 5.12 µM) | > 16 |  |  | 
2 | CC(=O)NC[C@H]1CN(c2ccc(-n3ccc(C#N)c3)c(F)c2)C(=O)O1 | < 0.125 | 0.25 (≈ 0.73 µM) | 0.25 (≈ 0.73 µM) | 0.5 (≈ 1.46 µM) | 1 (≈ 2.92 µM) | < 0.125 | 4 (≈ 11.7 µM) | 1.9 | 4 | Cmax [6]: 26.1 µM; bioavailability [7]: 92%; half-life [8]: 5.15 h; CL/F (Rattus norvegicus [9]): 1.18 mL/min/kg; ED50 (Streptococcus pneumoniae [11]): 1.4 mg/kg/day; half-life [12]: 5.14 h; CL/F (Rattus norvegicus [13]): 1.43 mL/min/kg; ED50 (Streptococcus pneumoniae [14]): 0.6 mg/kg/day; Vd [15]: 0.52 L/kg; Cmax [16]: 31 µM; Tmax (Rattus norvegicus [17]): 10 h
3 | CC(=O)NC[C@H]1CN(c2ccc(-n3ccc(/C=N\O)c3)c(F)c2)C(=O)O1 | < 0.125 | 0.5 (≈ 1.39 µM) | 0.5 (≈ 1.39 µM) | 1 (≈ 2.78 µM) | 1 (≈ 2.78 µM) | 0.25 (≈ 0.694 µM) | 4 (≈ 11.1 µM) | 5.5 | 2.6 | 
4 | CC(=O)NC[C@H]1CN(c2ccc(N3CCOCC3)c(F)c2)C(=O)O1 [LINEZOLID] |  |  |  |  | 8 (≈ 23.7 µM) | 1 (≈ 2.96 µM) | 16 (≈ 47.4 µM) |  |  | CL/F (Rattus norvegicus [18]): 10.5 mL/min/kg; Vd [19]: 0.72 L/kg; Cmax [20]: 15.8 µM; Tmax (Rattus norvegicus [21]): 0.3 h
5 | CC(=O)NC[C@H]1CN(c2ccc(-n3cc(C#N)cn3)c(F)c2)C(=O)O1 | < 0.125 | 0.5 (≈ 1.46 µM) | 0.5 (≈ 1.46 µM) | 0.5 (≈ 1.46 µM) | 2 (≈ 5.83 µM) | < 0.125 | 4 (≈ 11.7 µM) | 1.2 | 3.3 | Vd [22]: 0.43 L/kg; CL/F (Rattus norvegicus [23]): 1.25 mL/min/kg; ED50 (Streptococcus pneumoniae [11]): 3.2 mg/kg/day; half-life [24]: 5.35 h; CL/F (Rattus norvegicus [25]): 1.04 mL/min/kg; half-life [26]: 5.35 h; Tmax [27]: 4 h; Cmax [28]: 29.2 µM; ED50 (Streptococcus pneumoniae [14]): 0.35 mg/kg/day; Cmax [29]: 29.4 µM; bioavailability [30]: 80%
6 | CC(=O)NC[C@H]1CN(c2ccc(-n3cc(C(N)=O)cn3)c(F)c2)C(=O)O1 | 0.5 (≈ 1.38 µM) |  | > 16 | > 16 | > 16 | 4 (≈ 11.1 µM) | > 16 |  |  | 
7 | CC(=O)NC[C@H]1CN(c2ccc(N3CCN(C(=O)CO)CC3)c(F)c2)C(=O)O1 [EPEREZOLID] | 0.5 (≈ 1.27 µM) | 1 (≈ 2.54 µM) | 2 (≈ 5.07 µM) | 4 (≈ 10.1 µM) | 8 (≈ 20.3 µM) | 0.5 (≈ 1.27 µM) | 16 (≈ 40.6 µM) |  |  | 
8 | CN[C@H](CC(C)C)C(=O)N[C@H]1C(=O)N[C@@H](CC(N)=O)C(=O)N[C@H]2C(=O)N[C@H]3C(=O)N[C@H](C(=O)N[C@H](C(=O)O)c4cc(O)cc(O)c4-c4cc3ccc4O)[C@H](O)c3ccc(c(Cl)c3)Oc3cc2cc(c3O[C@@H]2O[C@H](CO)[C@@H](O)[C@H](O)[C@H]2O[C@H]2C[C@](C)(N)[C@H](O)[C@H](C)O2)Oc2ccc(cc2Cl)[C@H]1O [VANCOMYCIN] | 0.5 (≈ 0.345 µM) |  |  |  | > 32 |  | > 32 |  |  | 
9 | CC(=O)NC[C@H]1CN(c2ccc(-n3ccc(C=O)c3)c(F)c2)C(=O)O1 | < 0.125 | 0.25 (≈ 0.724 µM) | 0.25 (≈ 0.724 µM) | 0.25 (≈ 0.724 µM) | 1 (≈ 2.9 µM) | < 0.125 | 2 (≈ 5.79 µM) | >20 | 1.7 | 

From ChEMBL document CHEMBL1131429, “Nitrogen-carbon-linked (azolylphenyl)oxazolidinones with potent antibacterial activity against the fastidious gram-negative organisms Haemophilus influenzae and Moraxella catarrhalis” (J Med Chem, 1998)
